This is an account of results in ChEMBL document CHEMBL4033789, “Discovery of a New Four-Leaf Clover-Like Ligand as a Potent c-MYC Transcription Inhibitor Specifically Targeting the Promoter G-Quadruplex” (J Med Chem, 2018).

The source made the active and inactive calls. No cut-off for these calls is given here.

Data set [1] can be described thus: Binding affinity to 1 uM BCL2 promoter G-quadruplex DNA (unknown origin) at 1 uM after 1 min by fluorescence spectroscopic analysis. The class given is ADME. The gist of the method:
(§1)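 Fluorescence emission spectra of 1 µM compound mixed with 1 µM pre-annealed oligonucleotide (G-quadruplexes folded in 100 mM KCl by heating to 95 °C for 5 min, slow cooling), in Tris-HCl buffer.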

Data set [2] relates to SiHa. Kind of data set: Antitumor activity against human SiHa cells xenografted in nude BALB/c mouse assessed as tumor growth inhibition at 10 mg,kg, ip administered every other day for 24 days. Format: functional. The procedure, abridged:
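BALB/c nude mice (5 weeks old) given 1×10^7 SiHa cells subcutaneously in right flank; at ~50 mm3 tumor volume, randomized (10 per group) and dosed intraperitoneally every other day for 24 days; controls got equal-volume saline. Caliper volume as 1/2 × length × width2; tumors weighed at end; inhibition rate = (1 − mean treated tumor weight/mean control tumor weight) × 100%.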
(In general: Xenograft models place foreign cells or tissue in a host animal.)

Data set [3] is filed under the species Homo sapiens. Kind of data set: Stabilization of c-Myc promoter G-quadruplex DNA in human Raji cells assessed as downregulation of exon 1 transcriptional level after 6 hrs by RT-PCR analysis. The class given is cell-based. The gist of the method:
(§2)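 RAJI and CA46 cells treated 6 h over a concentration range; total RNA reverse-transcribed (oligo dT18, M-MLV, 42 °C 1 h then 85 °C 5 min); exon 1 and exon 2 amplified by real-time PCR with exon-specific primers, products run on 1% agarose gel; three repeats.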

For data set [4], the system named is SiHa. The experiment in a line: Induction of cell cycle arrest in human SiHa cells assessed as downregulation of CDK6 protein levels after 24 hrs by Western blot analysis. The class given is functional, cell-based. The procedure, abridged:
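SiHa cells (2.0×10^5 per well) treated 24 h, lysed at 4 °C for 30 min, supernatant cleared at 15,000 rpm; protein measured by BCA, 30 µg resolved on 10% SDS-PAGE, transferred to nitrocellulose, blocked in 5% milk/TBS-Tween 1 h, primary antibodies overnight at 4 °C, HRP secondaries 2 h at room temperature.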
Background: Immunoblotting shows a protein as a band on a membrane.

The subject of another data set is BJ. The experiment in a line: Cytotoxicity against human BJ cells assessed as reduction in cell viability after 24 hrs by MTT assay. The class given is cell-based. The gist of the method:
(§3)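 Cells seeded at 5.0×10^3 per well, exposed to compound for 24 h; MTT (2.5 mg/mL) added for 4 h, formazan dissolved in DMSO, OD read at 570 nm. Triplicate; IC50 from curves of mean OD against concentration.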

A short description of data set [5]: Stabilization of BCL2 promoter G-quadruplex DNA (unknown origin) assessed as effect on melting temperature at 15 uM by circular dichroism spectroscopic assay. Format: ADME. The gist of the method: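 G-quadruplex at 3 µM, with or without 15 µM compound, in 10 mM Tris-HCl pH 7.2 containing 2 mM KCl; CD recorded every 5 °C from 25 to 95 °C at a heating rate of 1 °C/min.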
For orientation: CD spectra are sensitive to the conformation of chiral molecules.

A short description of data set [6]: Binding affinity to BCL2 promoter G-quadruplex DNA (unknown origin) after 1 min by fluorescence titration method. Format: ADME. The procedure, abridged:
(§4)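 Oligonucleotide stock added stepwise to fixed-concentration compound in 10 mM Tris-HCl pH 7.2, 100 mM KCl; equilibrated ≥1 min after each addition, emission read with excitation at 350 nm. KD from fitting titration data to the Benesi–Hildebrand equation; 1:1 stoichiometry checked by Job plot.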

A short description of data set [7]: Binding affinity to VEGF promoter G-quadruplex DNA (unknown origin) after 1 min by fluorescence titration method. Format: ADME. The gist of the method: as §4
The subject of data set [8] is SiHa. The experiment in a line: Induction of cell cycle arrest in human SiHa cells assessed as accumulation at G0/G1 phase after 12 hrs by propidium iodide-staining based FACS analysis. Format: functional. The procedure, abridged:
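SiHa cells treated 12 h, fixed in 70% ethanol at 4 °C overnight, stained with 50 µg/mL PI plus 75 KU/mL RNase A in PBS for 30 min in the dark at room temperature; flow cytometry, 1.6×10^4 events per sample, cell cycle distribution analyzed.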

The nature of data set [9]: Stabilization of c-Myc mutant promoter DNA (unknown origin) transfected in human SiHa cells assessed as reduction in gene transcription at 1.25 to 2.5 uM after 24 hrs by dual-luciferase reporter gene assay. The class given is cell-based. The gist of the method: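 SiHa cells transfected with psiCHECK2 carrying wild-type or mutant c-MYC promoter driving Renilla luciferase, firefly luciferase on same plasmid; compound added 4 h post-transfection, incubated further at 37 °C; Renilla signal normalized to firefly; three repeats, mean ± SEM.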

Data set [10] is described as follows: Stabilization of antiparallel HRAS G-quadruplex DNA (unknown origin) assessed as effect on melting temperature at 15 uM by circular dichroism spectroscopic assay. The class given is ADME. The gist of the method:
(§5)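 CD melting of 3 µM annealed G-quadruplex with or without 15 µM ligand in 10 mM Tris-HCl pH 7.2 with 2 mM KCl (50 mM KCl for htg22 and HRAS); read every 5 °C over 25–95 °C, heating 1 °C/min.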

Data set [11] has as its system SiHa. The experiment in a line: Induction of apoptosis in human SiHa cells after 24 hrs by Annexin V-FITC/propidium iodide-staining based flow cytometric analysis. The class given is functional, cell-based.
Data set [12] can be described thus: Stabilization of RET G-quadruplex DNA in human SiHa cells assessed as effect on RET mRNA level at 1.25 to 5 uM fter 6 hrs by RT-PCR method. The class given is ADME, cell-based. The gist of the method:
(§6)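 SiHa cells (2.0×10^5) dosed 6 h; total RNA reverse-transcribed with oligo dT18 primer and M-MLV (42 °C 1 h, 85 °C 5 min); PCR 95 °C 5 min then 30 cycles (95 °C 30 s, 58 °C 30 s, 72 °C 40 s); products checked on agarose gel.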

Data set [13] in a line: Stabilization of PDGFA G-quadruplex DNA in human SiHa cells assessed as effect on PDGFA mRNA level at 1.25 to 5 uM fter 6 hrs by RT-PCR method. Format: ADME, cell-based. The gist of the method:
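SiHa cells (2.0×10^5 per well) treated 6 h; total RNA (2 µg) reverse-transcribed with oligo dT18 and M-MLV at 42 °C for 1 h, 85 °C for 5 min; PCR: 95 °C 5 min, then 30 cycles of 95 °C 30 s, 58 °C 30 s, 72 °C 40 s; products checked on agarose gel.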

Data set [14] in a line: Binding affinity to 1 uM VEGF promoter G-quadruplex DNA (unknown origin) at 1 uM after 1 min by fluorescence spectroscopic analysis. The class given is ADME. The gist of the method:
as §1

For data set [15], the species on record is Homo sapiens. Kind of data set: Stabilization of c-Myc promoter G-quadruplex DNA in human CA46 cells assessed as downregulation of exon 1 transcriptional level at 1.25 to 5 uM after 6 hrs by RT-PCR analysis. The class given is cell-based. The gist of the method:
as §2

Data set [16] can be described thus: Stabilization of hybrid telomeric htg22 G-quadruplex DNA (unknown origin) assessed as effect on melting temperature at 15 uM by circular dichroism spectroscopic assay. Format: ADME. The procedure, abridged:
as §5

The subject of another data set is Mus musculus. The experiment in a line: Toxicity in nude BALB/c mouse xenografted with human SiHa cells assessed as signs of distress at 5 to 20 mg/kg, ip administered every other day for 24 days. The class given is organism-based. The following applies: in vivo, 576 h.
Another data set relates to HeLa. The experiment in a line: Cytotoxicity against human HeLa cells assessed as reduction in cell viability after 24 hrs by MTT assay. Format: functional, cell-based. The procedure, abridged: as §3
Data set [17] relates to SiHa. The experiment in a line: Induction of apoptosis in human SiHa cells assessed as late apoptotic cells at 5 uM after 24 hrs by Annexin V-FITC/propidium iodide-staining based flow cytometric analysis. The class given is functional.
Data set [18] in a line: Stabilization of VEGF G-quadruplex DNA in human SiHa cells assessed as effect on VEGF mRNA level at 1.25 to 5 uM fter 6 hrs by RT-PCR method. The class given is ADME, cell-based. The gist of the method:
as §6

What is called TGI is how far tumour growth fell short of that in controls. As a reminder, the IC50 is the concentration at which inhibition is half-maximal. As a reminder, the Kd is a measure of binding affinity in units of concentration.

For the compound `CCn1c2ccccc2c2cc(-c3nc(-c4ccc(N5CCN(C)CC5)cc4)c(-c4ccc(N5CCN(C)CC5)cc4)n3-c3ccc(OC)cc3)ccc21`, the Activity entry in data set [1] is “Not Active”; in the data set filed under Homo sapiens [3], “Dose-dependent effect”; with SiHa [4], “Dose-dependent effect”; in data set [5] it was “Not Active”; with SiHa [8], “Dose-dependent effect”; in data set [10] it was “Not Active”. The Activity result in the data set with SiHa [11] is “Dose-dependent effect”; in data set [12], “Not Active”; in data set [13], “Not Active”; in data set [14], “Not Active”; in [16] it was “Not Active”; with Mus musculus, “Non-Toxic”. Besides, the figures for the Activity (with SiHa [17]; in [18]) were 52% and “Not Active”, respectively. For the same compound, in the data set with SiHa [2], the TGI is 64%. Further, the values for the IC50 with BJ and with HeLa were 15900 nM and 2100 nM, respectively. Further, the Kd in [6] was 800 nM; in data set [7], 900 nM. The outcome in [9] was inactive. Besides, the result in the data set filed under Homo sapiens [15] was Active.
